CHRM4 agonist – agonists of human muscarinic M4 receptor (CHRM4); P08173; 360,000 tested, 0.14% active; CHO-K1 hM4/Gqi5, Fluo-8 calcium fluorescence; vehicle 0%, full acetylcholine response 100%; activation, % at 3 µM; AID 624127;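 active means activation above the run mean over all test wells plus 3 SD, cut at about 32% in these data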;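 further: peak over basal fluorescence ratio per well then scaled between controls; 0% = DMSO wells and 100% = acetylcholine at EC100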
CHRM5 antagonist – blocks acetylcholine activation of human M5 receptor | 360,000 tested, 0.59% active | P08912 | AID 624040 | CHO-hM5 cells, Fluo-8 calcium fluorescence, ACh EC80 | inhibition, % at 3 µM;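 active means inhibition above a per-plate cutoff, the mean of that plate's test compounds plus 3 SD, cut at about 27% in these data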;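 further: 0% = acetylcholine EC80 with DMSO and 100% = DMSO without agonist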
Target sequence (P08912 whole entry, looked up): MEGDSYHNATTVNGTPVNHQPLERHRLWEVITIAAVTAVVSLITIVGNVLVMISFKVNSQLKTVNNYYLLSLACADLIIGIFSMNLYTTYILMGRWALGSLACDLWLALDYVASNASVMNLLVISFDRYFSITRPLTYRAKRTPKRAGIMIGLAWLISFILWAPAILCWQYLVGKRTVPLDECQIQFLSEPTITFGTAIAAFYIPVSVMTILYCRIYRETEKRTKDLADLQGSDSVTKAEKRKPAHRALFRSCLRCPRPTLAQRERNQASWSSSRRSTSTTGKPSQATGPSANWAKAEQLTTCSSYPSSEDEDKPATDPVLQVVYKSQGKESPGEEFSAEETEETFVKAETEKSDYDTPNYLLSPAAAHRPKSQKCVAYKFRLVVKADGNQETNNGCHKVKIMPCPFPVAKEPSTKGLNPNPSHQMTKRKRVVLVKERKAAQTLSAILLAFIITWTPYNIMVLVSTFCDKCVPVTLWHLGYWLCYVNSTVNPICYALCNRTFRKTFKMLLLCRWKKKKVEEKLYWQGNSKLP
M5 PAM – positive allosteric modulators of human muscarinic M5 receptor; CHO-K1 hM5, Fluo-8 calcium, ACh EC20 PAM; 0% = ACh EC20, 100% = ACh EC100; P08912; activation, % at 3 µM; 360,000 tested, 0.3% active;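 active means activation above the run cutoff, the mean activation of all test compounds plus 3 SD, cut at about 18% in these data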
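Replicates: One well per compound, no replicates | System: Human M5 receptor in CHO-K1 cells | Benchmarks: Low control EC20 acetylcholine (0%), high control EC100 acetylcholine (100%) | Probe or stimulus: Acetylcholine, EC20 level | Times: Fluo-8 loading 80 min at 37 °C plus 30 min room temperature | Signal: Intracellular calcium via Fluo-8 fluorescence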
M5 ag – agonists of human muscarinic M5 receptor (CHRM5). P08912. CHO-K1 hM5 cells, Fluo-8 calcium fluorescence; 0% DMSO wells, 100% maximal acetylcholine response. activation, % at 3 µM. 360,000 tested, 0.19% active. AID 624037;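 active means activation above the run's mean over test compounds plus 3 SD, cut at about 23% in these data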;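 further: signal is peak over basal fluorescence ratio across the kinetic read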
CHRM4 antagonist – blocks acetylcholine activation of human M4 receptor | inhibition, % at 3 µM | P08173 | CHO-hM4 cells, ACh EC80, Fluo-8 calcium fluorescence | 360,000 tested, 0.73% active;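 active means inhibition above its plate's cutoff, the mean inhibition of sample wells plus 3 SD, cut at about 27% in these data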;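 further: 0% = acetylcholine EC80 with DMSO and 100% = DMSO without agonist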
CHRM4 PAM – potentiates acetylcholine response at human M4 receptor; P08173; CHO-K1 hM4/Gqi5, Fluo-8 calcium fluorescence, ACh EC20; 0% = ACh EC20, 100% = maximal ACh; activation, % at 3 µM; 360,000 tested, 0.4% active; AID 624126;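 active means activation above its plate's cutoff, the mean activation of sample wells plus 3 SD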
The depositor's hits bear a star. An excerpt weighted towards active compounds, which were near 1.9% of everything screened.

Screening Cc1nc(-c2cc(-c3nc(-c4ccc(C(C)(C)C)cc4)no3)no2)cs1 returned CHRM4 agonist 6.8, CHRM5 antagonist 15.2, M5 PAM -12.2, M5 ag 1.6, CHRM4 antagonist 27.9* and CHRM4 PAM -20.6.
O=C(COCC(=O)N/N=C/c1ccc(F)cc1)N/N=C/c1ccc(F)cc1 was read as CHRM4 agonist 0.1, CHRM5 antagonist -5.9, M5 PAM 1.3, M5 ag 1.7, CHRM4 antagonist -12.0 and CHRM4 PAM -4.5.
Cc1ccc(C)c(S(=O)(=O)NCC(=O)Nc2sc3c(c2C(N)=O)CCC(C)C3)c1 (centres undefined) was read as CHRM4 agonist 0.2, CHRM5 antagonist 5.5, M5 PAM -0.3, M5 ag 1.3, CHRM4 antagonist 2.6 and CHRM4 PAM 10.4.
CC(CNC(=O)c1ccccc1Cl)c1ccccc1 (centres undefined) was read as CHRM4 agonist 2.0, CHRM5 antagonist 1.6, M5 PAM 6.5, M5 ag 1.1, CHRM4 antagonist 6.1 and CHRM4 PAM 0.1.
`O=C(CN1CCCC1)N1c2ccccc2Sc2ccccc21` gave CHRM4 agonist 0.4, CHRM5 antagonist 59.2*, M5 PAM -14.0, M5 ag -9.8, CHRM4 antagonist 60.9* and CHRM4 PAM -24.7.
CN(c1ccccc1)S(=O)(=O)c1cccc(NC(=O)c2nn(C)c(=O)c3ccccc23)c1 was read as CHRM4 agonist 16.2, CHRM5 antagonist 12.0, M5 PAM -46.6, M5 ag -6.1, CHRM4 antagonist 13.5 and CHRM4 PAM -11.9.
`O=C(COC(=O)/C=C/c1ccc(S(=O)(=O)N2CCOCC2)cc1)NCc1ccc(Cl)cc1` gave CHRM4 agonist 2.2, CHRM5 antagonist -15.8, M5 PAM 19.4*, M5 ag 9.2, CHRM4 antagonist -16.1 and CHRM4 PAM 16.8.
For COc1ccc(S(=O)(=O)N[C@H]2CC[C@H](CCNC(=O)c3ccccc3F)O[C@@H]2CO)cc1 the results were CHRM4 agonist 3.8, CHRM5 antagonist 2.7, M5 PAM -3.9, M5 ag 0.8, CHRM4 antagonist 2.1 and CHRM4 PAM -1.1.
`CCc1ncc(CN2CCC(C(=O)Nc3ccc(-n4nc(C)cc4C)cc3)CC2)cn1` gave CHRM4 agonist 1.5, CHRM5 antagonist -8.9, M5 PAM 2.9, M5 ag -0.1, CHRM4 antagonist -4.0 and CHRM4 PAM -3.1.
`O=C(CCC(=O)Nc1ccccc1Cl)NNC(=O)C1CCCCC1` gave CHRM4 agonist 1.8, CHRM5 antagonist 7.7, M5 PAM -0.6, M5 ag 3.5, CHRM4 antagonist 0.0 and CHRM4 PAM 0.3.
`O=C(Nc1ccc(Cl)cc1)Nc1nnc(CSCc2ccccc2)s1` gave CHRM4 agonist 2.6, CHRM5 antagonist 2.5, M5 PAM -0.3, M5 ag -0.6, CHRM4 antagonist 3.6 and CHRM4 PAM 29.1*.
For CCOC(=O)CC(NC(=O)c1ccco1)c1ccc(OC)cc1 (centres undefined) the results were CHRM4 agonist -0.1, CHRM5 antagonist -1.9, M5 PAM 21.4*, M5 ag -3.5, CHRM4 antagonist -6.6 and CHRM4 PAM 6.3.
Screening CN(c1ccccc1)S(=O)(=O)c1cccc(C(=O)NC2CCCCC2)c1 returned CHRM4 agonist 4.5, CHRM5 antagonist -1.6, M5 PAM 0.8, M5 ag -1.8, CHRM4 antagonist -4.2 and CHRM4 PAM 3.1.
For O=C(O)c1cnn(-c2nc(-c3ccc(F)cc3)cs2)c1C(F)(F)F the results were CHRM4 agonist -0.2, CHRM5 antagonist -6.4, M5 PAM 4.1, M5 ag -2.7, CHRM4 antagonist -6.0 and CHRM4 PAM 23.4*.
`O=C(Nc1nc(-c2ccccc2)cs1)c1ccco1` gave CHRM4 agonist 0.2, CHRM5 antagonist -8.0, M5 PAM -0.9, M5 ag 10.7, CHRM4 antagonist 6.9 and CHRM4 PAM -5.0.
Screening OC[C@@H]1CN(Cc2ccc(-c3ccccc3)cc2)C[C@H](n2cnc3c(NC4CCC4)ncnc32)O1 returned CHRM4 agonist 17.0, CHRM5 antagonist 29.4*, M5 PAM -14.2, M5 ag 5.3, CHRM4 antagonist 28.1* and CHRM4 PAM -10.0.
COc1ccc(C(=O)OCC(=O)NCCCc2ccccc2)c(OC)c1 was read as CHRM4 agonist 3.1, CHRM5 antagonist 9.4, M5 PAM -4.6, M5 ag -2.1, CHRM4 antagonist 11.5 and CHRM4 PAM -4.4.
`COCCN(C(=O)CCC(=O)Nc1cc(C)on1)C(C(=O)NC1CCCC1)c1ccccc1F` (centres undefined) gave CHRM4 agonist -0.3, CHRM5 antagonist 17.5, M5 PAM 27.6*, M5 ag 5.9, CHRM4 antagonist 75.0* and CHRM4 PAM -20.2.
`CNC(=S)N(Cc1ccccc1)Cc1cccnc1` gave CHRM4 agonist 0.0, CHRM5 antagonist 8.1, M5 PAM -1.9, M5 ag 0.6, CHRM4 antagonist -2.0 and CHRM4 PAM -1.7.
For O=C(Nc1ccncc1)Nc1cccc(C(F)(F)F)c1 the results were CHRM4 agonist 18.1, CHRM5 antagonist 25.0, M5 PAM -11.8, M5 ag 11.0, CHRM4 antagonist 5.0 and CHRM4 PAM -6.5.
For CCCc1nc2n[nH]c(N)c2c2c1CCCC2 the results were CHRM4 agonist 1.6, CHRM5 antagonist -2.6, M5 PAM 11.8, M5 ag -3.5, CHRM4 antagonist 2.5 and CHRM4 PAM 26.4*.
Screening COc1ccc2nc(S(=O)Cc3ncc(C)c(OC)c3C)[nH]c2c1 (centres undefined) returned CHRM4 agonist 1.0, CHRM5 antagonist 5.1, M5 PAM -5.3, M5 ag 0.0, CHRM4 antagonist 42.0* and CHRM4 PAM -15.9.
`COc1ccc(S(=O)(=O)N2CCC(N3CCN(Cc4ccccc4)CC3)CC2)cc1` gave CHRM4 agonist 1.0, CHRM5 antagonist 45.4*, M5 PAM -15.5, M5 ag -11.4, CHRM4 antagonist 46.3* and CHRM4 PAM -19.1.
COc1ccccc1C(CNC(=O)c1oc2ccccc2c1C)N1CCCC1 (centres undefined) was read as CHRM4 agonist 1.4, CHRM5 antagonist 8.2, M5 PAM -29.9, M5 ag -12.2, CHRM4 antagonist -3.0 and CHRM4 PAM -2.6.
`Nc1nc2ccccc2n1S(=O)(=O)c1ccc(Cl)cc1` gave CHRM4 agonist 2.4, CHRM5 antagonist 40.3*, M5 PAM -18.4, M5 ag -3.7, CHRM4 antagonist 51.9* and CHRM4 PAM -14.3.
`Oc1ccc(Cl)cc1C1=NNC(c2cccs2)C1` (centres undefined) gave CHRM4 agonist 0.5, CHRM5 antagonist 6.0, M5 PAM -1.7, M5 ag -0.9, CHRM4 antagonist 2.7 and CHRM4 PAM -5.1.
